Test results: ChEMBL document CHEMBL1135973, “Synthesis and structure-activity relationships of 6,7-benzomorphan derivatives as use-dependent sodium channel blockers for the treatment of stroke” (J Med Chem, 2002)

Legend:
Mus musculus [1] = organism: Mus musculus; assay: Ability to block convulsions in the maximal electroshock test (MES) in mice; assay type: functional
Method in brief: (§1)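 Male OF1 mice, groups of 10, given several doses sc; electroshock 20 mA/50 Hz/200 ms through eye electrodes 15 min after injection. Score is the percentage of animals free of tonic convulsions. ID50 for inhibition of tonic seizures obtained by log-probit analysis over three to four doses.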

[2] = target: T1, Sodium channel alpha subunits; brain (Types I, II, III) (Rattus norvegicus, UniProt P04775+P04774+P08104); assay: Inhibitory effect against veratridine-induced glutamate release from rat brain slices; assay type: functional
Method in brief: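 Cross-chopped 0.2 mm slices of Chbb:Thom rat cortex or striatum preincubated 45 min at 37 °C in oxygenated Krebs–Henseleit buffer pH 7.4 with glucose, EDTA and ascorbate. Then 15 min with or without 3 μM veratridine, drug present throughout. After centrifugation, supernatant glutamate measured by HPLC with fluorimetric detection; protein by Coomassie.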

[3] = target: T1, Sodium channel alpha subunits; brain (Types I, II, III); assay: Displacement of [3H]BTX from sodium channel of rat cerebral cortex synaptosomes; assay type: subcellular
Method in brief: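 Synaptosomal membranes from rat cerebral cortex incubated 1 h at 37 °C with 1 nmol/L [3H]BTX-B in choline Cl/HEPES-Tris buffer pH 7.4 containing glucose, KCl and MgSO4, plus scorpion venom. Nonspecific binding defined with 100 μmol/L aconitine. Stopped by vacuum filtration through glass fiber and two buffer washes.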

Mus musculus [4] = organism: Mus musculus; assay: Percent of mice that did not develop tonic convulsion in the maximal electroshock test (MES); assay type: functional; method in brief: as §1
Mus musculus [5] = organism: Mus musculus; assay: Ability to block convulsions in the maximal electroshock test(MES) in mice; assay type: functional; settings: read-out: ID50 (the source's name); method in brief: as §1
[6] = target: T2, Voltage-gated L-type calcium channel (Rattus norvegicus, UniProt P22002+Q02485+P27732); assay: Displacement of dihydropyridine (DHP) from the L-type calcium channel binding site; assay type: protein assay
[7] = target: T2, Voltage-gated L-type calcium channel; assay: Displacement of verapamil from L-type calcium channel binding site; assay type: protein assay
[8] = target: T1, Sodium channel alpha subunits; brain (Types I, II, III); assay: Displacement of [3H]-TTX from sodium channel of rat cerebral cortex synaptosomes; assay type: subcellular
[9] = target: T2, Voltage-gated L-type calcium channel; assay: Displacement of diltiazem from L-type calcium channel binding site; assay type: protein assay
[10] = target: T3, Sodium channel alpha subunits; brain (Types I, II, III) (Rattus norvegicus) (UniProt P04775+P04774+P08104); assay: Percent inhibition of veratridine-induced glutamate release in rat brain slices at 10000 nmol/L; assay type: functional, tissue-based
T3 sequence (P04775 whole entry, looked up, other chains not shown): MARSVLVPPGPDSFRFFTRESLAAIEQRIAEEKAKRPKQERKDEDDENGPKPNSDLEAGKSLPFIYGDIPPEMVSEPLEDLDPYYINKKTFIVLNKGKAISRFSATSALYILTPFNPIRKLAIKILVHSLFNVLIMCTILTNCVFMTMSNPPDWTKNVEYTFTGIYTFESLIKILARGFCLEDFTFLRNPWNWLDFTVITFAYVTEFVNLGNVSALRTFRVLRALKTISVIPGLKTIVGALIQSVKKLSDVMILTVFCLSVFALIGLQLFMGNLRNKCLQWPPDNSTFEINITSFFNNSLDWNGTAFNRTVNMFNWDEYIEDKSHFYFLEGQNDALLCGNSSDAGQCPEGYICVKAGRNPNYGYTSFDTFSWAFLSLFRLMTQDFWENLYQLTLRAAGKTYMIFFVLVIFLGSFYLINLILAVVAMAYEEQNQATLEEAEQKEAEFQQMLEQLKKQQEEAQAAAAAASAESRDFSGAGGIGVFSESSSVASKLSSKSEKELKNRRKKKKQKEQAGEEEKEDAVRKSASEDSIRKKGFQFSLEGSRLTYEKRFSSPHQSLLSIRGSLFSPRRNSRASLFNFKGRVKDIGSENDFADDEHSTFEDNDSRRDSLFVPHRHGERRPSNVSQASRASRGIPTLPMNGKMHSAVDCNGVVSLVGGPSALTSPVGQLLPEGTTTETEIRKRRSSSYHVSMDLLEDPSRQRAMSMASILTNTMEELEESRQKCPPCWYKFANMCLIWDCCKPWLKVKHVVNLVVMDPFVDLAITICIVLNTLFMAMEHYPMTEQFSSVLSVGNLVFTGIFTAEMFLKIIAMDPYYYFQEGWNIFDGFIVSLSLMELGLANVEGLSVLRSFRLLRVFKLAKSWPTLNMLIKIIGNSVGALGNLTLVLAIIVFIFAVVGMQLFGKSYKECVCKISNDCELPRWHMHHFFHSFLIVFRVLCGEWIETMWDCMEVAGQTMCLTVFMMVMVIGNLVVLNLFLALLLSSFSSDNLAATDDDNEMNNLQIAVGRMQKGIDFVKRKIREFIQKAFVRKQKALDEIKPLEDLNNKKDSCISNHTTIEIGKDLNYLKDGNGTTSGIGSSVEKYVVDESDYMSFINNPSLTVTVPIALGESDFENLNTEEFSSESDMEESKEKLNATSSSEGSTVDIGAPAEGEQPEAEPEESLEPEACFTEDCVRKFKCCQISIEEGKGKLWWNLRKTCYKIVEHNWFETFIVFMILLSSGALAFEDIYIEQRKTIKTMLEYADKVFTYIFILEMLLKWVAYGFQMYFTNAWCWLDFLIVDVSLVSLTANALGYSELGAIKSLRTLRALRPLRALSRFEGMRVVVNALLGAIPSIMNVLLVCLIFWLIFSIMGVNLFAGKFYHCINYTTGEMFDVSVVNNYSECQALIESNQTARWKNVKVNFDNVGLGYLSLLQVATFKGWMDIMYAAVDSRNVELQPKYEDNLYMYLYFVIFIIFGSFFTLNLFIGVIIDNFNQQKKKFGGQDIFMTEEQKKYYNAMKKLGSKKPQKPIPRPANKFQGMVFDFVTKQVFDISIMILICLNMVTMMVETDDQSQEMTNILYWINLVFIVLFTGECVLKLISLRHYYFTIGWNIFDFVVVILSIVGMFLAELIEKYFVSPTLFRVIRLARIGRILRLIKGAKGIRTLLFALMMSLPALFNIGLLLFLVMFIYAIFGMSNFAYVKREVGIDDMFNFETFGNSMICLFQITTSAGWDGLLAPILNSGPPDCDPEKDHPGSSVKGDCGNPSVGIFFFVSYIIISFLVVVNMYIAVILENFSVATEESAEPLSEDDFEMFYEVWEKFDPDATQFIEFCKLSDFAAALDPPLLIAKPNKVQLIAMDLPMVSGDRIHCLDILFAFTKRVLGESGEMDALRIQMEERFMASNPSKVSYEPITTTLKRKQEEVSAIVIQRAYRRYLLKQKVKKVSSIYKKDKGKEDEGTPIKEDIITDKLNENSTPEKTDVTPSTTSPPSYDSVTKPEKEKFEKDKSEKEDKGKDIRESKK
T3 sequence (P08104 whole entry, looked up, other chains not shown): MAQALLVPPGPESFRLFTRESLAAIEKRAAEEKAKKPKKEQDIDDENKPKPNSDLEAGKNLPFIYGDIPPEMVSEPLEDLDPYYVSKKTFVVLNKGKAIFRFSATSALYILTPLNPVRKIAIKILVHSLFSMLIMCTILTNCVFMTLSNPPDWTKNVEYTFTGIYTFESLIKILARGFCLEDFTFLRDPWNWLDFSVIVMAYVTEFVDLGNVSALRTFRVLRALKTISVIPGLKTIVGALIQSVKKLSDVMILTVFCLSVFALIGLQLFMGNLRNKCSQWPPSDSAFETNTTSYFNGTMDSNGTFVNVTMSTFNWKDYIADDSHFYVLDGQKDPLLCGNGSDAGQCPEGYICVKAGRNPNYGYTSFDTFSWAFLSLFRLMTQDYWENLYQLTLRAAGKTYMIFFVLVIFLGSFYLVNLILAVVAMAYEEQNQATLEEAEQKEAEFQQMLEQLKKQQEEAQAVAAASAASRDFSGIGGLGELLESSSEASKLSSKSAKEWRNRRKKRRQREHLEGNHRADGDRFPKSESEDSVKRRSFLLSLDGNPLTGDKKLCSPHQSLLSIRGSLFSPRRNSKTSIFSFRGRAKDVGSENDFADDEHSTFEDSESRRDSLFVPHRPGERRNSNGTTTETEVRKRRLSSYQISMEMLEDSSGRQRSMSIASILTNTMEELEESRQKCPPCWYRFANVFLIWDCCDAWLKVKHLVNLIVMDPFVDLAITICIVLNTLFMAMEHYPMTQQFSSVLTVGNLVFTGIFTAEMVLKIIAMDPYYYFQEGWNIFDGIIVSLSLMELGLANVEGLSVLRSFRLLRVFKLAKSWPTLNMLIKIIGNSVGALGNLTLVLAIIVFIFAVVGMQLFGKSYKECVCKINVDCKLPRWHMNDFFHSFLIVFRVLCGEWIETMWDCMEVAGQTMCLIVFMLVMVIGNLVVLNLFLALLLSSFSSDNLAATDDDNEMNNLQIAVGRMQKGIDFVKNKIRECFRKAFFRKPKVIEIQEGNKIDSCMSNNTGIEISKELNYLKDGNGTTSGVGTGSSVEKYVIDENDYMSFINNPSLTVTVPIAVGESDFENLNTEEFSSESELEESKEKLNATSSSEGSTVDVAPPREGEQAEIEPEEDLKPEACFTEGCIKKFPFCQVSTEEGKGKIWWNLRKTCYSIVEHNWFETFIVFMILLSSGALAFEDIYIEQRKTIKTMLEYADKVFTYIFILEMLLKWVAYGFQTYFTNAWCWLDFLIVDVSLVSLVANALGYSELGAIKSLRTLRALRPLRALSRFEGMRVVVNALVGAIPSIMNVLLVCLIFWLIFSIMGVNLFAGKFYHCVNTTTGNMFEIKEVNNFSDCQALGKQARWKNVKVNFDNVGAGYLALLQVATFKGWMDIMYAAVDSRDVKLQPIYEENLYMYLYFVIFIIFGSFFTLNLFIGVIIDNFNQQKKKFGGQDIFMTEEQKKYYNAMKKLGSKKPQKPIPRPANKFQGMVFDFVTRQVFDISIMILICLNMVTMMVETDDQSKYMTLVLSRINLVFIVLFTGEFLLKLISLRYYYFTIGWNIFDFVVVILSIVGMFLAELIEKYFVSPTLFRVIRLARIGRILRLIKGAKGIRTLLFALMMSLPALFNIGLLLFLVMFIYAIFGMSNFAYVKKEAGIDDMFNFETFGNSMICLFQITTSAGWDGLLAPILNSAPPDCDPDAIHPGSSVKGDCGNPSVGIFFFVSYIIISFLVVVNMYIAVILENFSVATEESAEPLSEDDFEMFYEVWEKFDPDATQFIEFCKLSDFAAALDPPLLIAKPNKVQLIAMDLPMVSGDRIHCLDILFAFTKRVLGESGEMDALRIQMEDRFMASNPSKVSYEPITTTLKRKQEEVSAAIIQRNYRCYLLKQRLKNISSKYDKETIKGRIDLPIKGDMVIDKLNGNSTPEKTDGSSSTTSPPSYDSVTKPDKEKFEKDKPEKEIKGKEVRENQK

[11] = target: T3, Sodium channel alpha subunits; brain (Types I, II, III) (Rattus norvegicus); assay: Percent inhibition of [3H]BTX displacement at 10000 nmol/L; assay type: protein assay
[12] = target: T2, Voltage-gated L-type calcium channel; assay: Displacement of DHP from L-type calcium channel binding site; assay type: protein assay
[13] = read-out: ID50 (the source's name)

| Structure (SMILES) | IC50 [2] | Ki [3] [nM] | ED50 (Mus musculus [1]; [13]) [mg/kg] | also measured |
| --- | --- | --- | --- | --- |
| CO[C@H](C)CN1CCC2(C)c3cccc(O)c3C[C@@H]1C2(C)C | 4153 nmol/L | 3310 |  | ED50 (Mus musculus [1]): 0.8 mg/kg |
| C[C@H](CN1CCC2(C)c3cccc(O)c3C[C@@H]1C2(C)C)OCC1CCCCC1 | 1481 nmol/L | 241 |  | Mice (Mus musculus [4]): 0%; ED50 (Mus musculus [5]): > 30 mg/kg |
| CC1[C@H]2Cc3c(O)cccc3C1(C)CCN2C[C@H](C)OCc1ccccc1 (stereo partly specified) | 134 nmol/L | 54 | 2.4 |  |
| CC12CCN(CCc3ccccc3)[C@@H](Cc3cc(O)ccc31)C2(C)C | 5029 nmol/L | 1290 |  |  |
| CO[C@@H](C)CN1CCC2(C)c3cccc(O)c3C[C@@H]1C2(C)C | 3190 nmol/L | 783 |  | ED50 (Mus musculus [1]): 1 mg/kg |
| CC12CCN(CCOCc3ccccc3)[C@H](Cc3c(O)cccc31)C2(C)C | 379 nmol/L | 20 | 2.1 | Ki [6]: > 10000 nM l-1; Ki [7]: 60 nM l-1; Ki [8]: > 10000 nM l-1; Ki [9]: 217 nM l-1 |
| C[C@H](CN1CCC2(C)c3ccc(O)cc3C[C@H]1C2(C)C)OCc1ccccc1 | 2676 nmol/L | 1230 | > 100 | Mice (Mus musculus [4]): 30% |
| C[C@@H](CN1CCC2(C)c3ccc(O)cc3C[C@@H]1C2(C)C)Oc1ccccc1 | 5799 nmol/L | 149 | > 30 | Animals (Mus musculus [4]): 0% |
| Cc1cccc(C)c1OCC(C)N (stereo unspecified) [MEXILETINE] | 47000 nmol/L | 22700 |  |  |
| C[C@H](CN1CCC2(C)c3ccc(O)cc3C[C@H]1C2(C)C)Oc1ccccc1 | 6340 nmol/L | 864 |  |  |
| C[C@H](CN1CCC2(C)c3ccc(O)cc3C[C@@H]1C2(C)C)Oc1ccccc1 | 6024 nmol/L | 662 |  |  |
| COC(C)CN1CCC2(C)c3cc(O)ccc3C[C@@H]1C2(C)C (stereo partly specified) | > 10000 nmol/L | 6010 |  | ED50 (Mus musculus [1]): 0.1 mg/kg; inhibition [10]: 29% |
| Cc1ccc(-c2nc(CN3CCN(C(c4ccccc4)c4ccccc4)CC3)c(C)[nH]2)cc1 [LIFARIZINE] | 494 nmol/L | 259 |  |  |
| C[C@H](CN1CCC2(C)c3ccc(O)cc3C[C@@H]1C2(C)C)OCc1ccccc1 | 3177 nmol/L | 382 | 35.3 |  |
| C[C@H](CN1CCC2(C)c3cccc(O)c3C[C@H]1C2(C)C)OCc1ccccc1 | 3772 nmol/L | 1490 | > 100 | Mice (Mus musculus [4]): 40% |
| C[C@@H](CN1CCC2(C)c3ccc(O)cc3C[C@H]1C2(C)C)Oc1ccccc1 | 6464 nmol/L | 1530 | > 100 | Animals (Mus musculus [4]): 0% |

| Structure (SMILES) | IC50 [2] | Ki [3] [nM] | ED50 (Mus musculus [1]; [13]) [mg/kg] | also measured |
| --- | --- | --- | --- | --- |
| COc1ccc2c(c1)[C@]13CCCC[C@@H]1[C@H](C2)N(C)CC3 [DEXTROMETHORPHAN] | > 10000 nmol/L | 4800 |  | inhibition [10]: 5% |
| CN(c1nc2ccccc2s1)C1CCN(C[C@H](O)COc2ccc(F)c(F)c2)CC1 [LUBELUZOLE] |  | 203 |  |  |
| C[C@@H](CN1CCC2(C)c3cccc(O)c3C[C@H]1C2(C)C)OCc1ccccc1 | 1289 nmol/L | 1330 | > 100 | Mice (Mus musculus [4]): 40% |
| C[C@@H](CN1CCC2(C)c3ccc(O)cc3C[C@@H]1C2(C)C)OCc1ccccc1 | 2300 nmol/L | 312 | 10.1 |  |
| CO[C@@H](C)CN1CCC2(C)c3cccc(O)c3C[C@H]1C2(C)C | > 10000 nmol/L | 10000 |  | inhibition [10]: 25%; inhibition [11]: 52% |
| CC1[C@H]2Cc3c(O)cccc3C1(C)CCN2C[C@@H](C)OCc1ccccc1 (stereo partly specified) | 452 nmol/L | 153 | 3.1 |  |
| C[C@@H](CN1CCC2(C)c3cccc(O)c3C[C@@H]1C2(C)C)OCc1ccccc1 | 322 nmol/L | 43 | 6.1 | Ki [7]: 449 nM l-1; Ki [12]: > 10000 nM l-1; Ki [8]: > 10000 nM l-1; Ki [9]: 660 nM l-1 |
| CO[C@H](C)CN1CCC2(C)c3cccc(O)c3C[C@H]1C2(C)C | > 10000 nmol/L | 10000 |  | inhibition [10]: 42%; inhibition [11]: 48% |
| C[C@@H](CN1CCC2(C)c3ccc(O)cc3C[C@H]1C2(C)C)OCc1ccccc1 | 4516 nmol/L | 1870 | > 100 | Mice (Mus musculus [4]): 30% |
| C[C@@H](CN1CCC2(C)c3cccc(O)c3C[C@@H]1C2(C)C)OCC1CCCCC1 | 975 nmol/L | 208 | > 30 | Mice (Mus musculus [4]): 0% |
| CC(CN1CCC2(C)C[C@@H]1Cc1c(O)cccc12)OCc1ccccc1 (stereo partly specified) | 255 nmol/L | 47 | 2.2 |  |
| C[C@H](CN1CCC2(C)c3cccc(O)c3C[C@@H]1C2(C)C)OCc1ccccc1 | 922 nmol/L | 114 | 9.4 | Ki [7]: 500 nM l-1; Ki [12]: > 10000 nM l-1; Ki [8]: > 10000 nM l-1; Ki [9]: 391 nM l-1 |
| CO[C@@H](C)CN1CCC2(C)c3ccccc3C[C@@H]1C2(C)C | ~ 10000 nmol/l | 4700 |  | inhibition [10]: 52% |
| COC(C)CN1CCC2(C)c3ccc(O)cc3C[C@@H]1C2(C)C (stereo partly specified) | > 10000 nmol/L | > 10000 |  | ED50 (Mus musculus [1]): 0.7 mg/kg; inhibition [10]: 21%; inhibition [11]: 45% |
| COC(C)CN1CCC2(C)c3c(O)cccc3C[C@@H]1C2(C)C (stereo partly specified) | > 10000 nmol/L | 8990 |  | inhibition [10]: 23% |
